According to ChEMBL document CHEMBL4376878, “Potent Thiophene Antagonists of Human Complement C3a Receptor with Anti-Inflammatory Activity” (J Med Chem, 2020):
Active and inactive are the calls of the source. No cut-off for these calls is given here.

Columns and labels:
[1] = tested on: Rattus norvegicus; test: Antiinflammatory activity in Wistar rat model of BR103-induced paw edema assessed as reduction in histamine release at 10 mg/kg, po administered via gavage pretreated for 2 hrs followed by BR103 challenge and measured after 30 mins by immunohistochemical analysis; assay type: functional, organism-based
Procedure, shortened: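 Male Wistar rats 7–8 weeks old, given 10 mg/kg p.o. in olive oil 2 h before i.pl. BR103 (350 μg/paw). Sham/control received olive oil. Left paw plantar tissue taken 30 min after agonist and fixed in formalin. Frozen 5 μm sections stained with alcian blue/safranin O, or immunostained for tryptase, histamine or ED1. Positive cells quantified; n = 5 per group, one-way ANOVA.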

[2] = Clearance in Wistar rat at 1 mg/kg, iv by LC-MS/MS analysis; assay type: ADME, organism-based; conditions: in vivo
Procedure, shortened: (§1)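 Male Wistar rats with jugular vein catheter, fasted overnight; dosed p.o. by gavage in olive oil or i.v. via catheter in 50% DMSO. Blood drawn from conscious unrestrained rats 5 min before dosing, then 5, 15, 30 min and 1–8 h after. Volume replaced with heparinized saline. Rats fed after 4 h sample. n = 3 per route.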

[3] = molecular target: T1, C3a anaphylatoxin chemotactic receptor (Homo sapiens, UniProt Q16581); test: (§2) Antagonist activity at C3a receptor in human MDM cells assessed as inhibition of C3a-induced intracellular calcium release preincubated for 30 mins followed by C3a addition and measured at 1 sec interval for => 200 secs by Fluo-3 AM dye-based FLIPR assay; assay type: functional, cell-based; conditions: read-out: IC50
T1 sequence (Q16581 whole entry): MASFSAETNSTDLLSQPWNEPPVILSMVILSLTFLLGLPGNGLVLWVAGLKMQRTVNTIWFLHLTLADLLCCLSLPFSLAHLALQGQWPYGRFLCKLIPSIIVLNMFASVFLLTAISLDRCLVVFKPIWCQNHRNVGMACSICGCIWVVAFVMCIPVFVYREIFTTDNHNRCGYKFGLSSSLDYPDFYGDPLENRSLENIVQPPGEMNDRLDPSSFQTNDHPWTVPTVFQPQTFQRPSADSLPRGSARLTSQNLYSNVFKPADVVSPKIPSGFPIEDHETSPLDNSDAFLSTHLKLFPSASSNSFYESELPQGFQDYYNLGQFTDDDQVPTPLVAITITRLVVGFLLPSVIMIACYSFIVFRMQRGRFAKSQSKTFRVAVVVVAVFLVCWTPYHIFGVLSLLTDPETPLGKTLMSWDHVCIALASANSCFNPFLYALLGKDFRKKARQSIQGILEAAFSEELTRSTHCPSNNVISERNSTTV
Procedure, shortened: (§3)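 Macrophages were derived from CD14⁺ monocytes (M-CSF, 7 days) and dye-loaded with 4 μM Fluo-3 AM for 1 h at 37 °C in HBSS/probenecid/HEPES, pH 7.4. Antagonist was preincubated for 30 min at 37 °C before addition of synthetic full-length human C3a (100 nM). FLIPR fluorescence was read at ex 495/em 520 nm. Percent response was plotted against log concentration; n ≥ 3.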

[4] = molecular target: T2, C3a anaphylatoxin chemotactic receptor (Homo sapiens) (UniProt Q16581); test: as §2; assay type: functional, cell-based; procedure, shortened: as §3
T2 sequence (whole entry): T1 sequence (Q16581 whole entry)

[5] = Cmax in Wistar rat at 10 mg/kg, po by LC-MS/MS analysis; assay type: ADME, organism-based; set-up: dose 10 mg/kg, route oral; conditions: in vivo; procedure, shortened: as §1
[6] = tested on: Rattus norvegicus; test: Antiinflammatory activity in Wistar rat model of BR103-induced paw edema assessed as reduction in Tnf gene expression at 10 mg/kg, po administered via gavage pretreated for 2 hrs followed by BR103 challenge and measured after 30 mins by SYBR green dye based RT-PCR analysis; assay type: functional, organism-based
Procedure, shortened: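 Rats given 10 mg/kg p.o. in olive oil 2 h before i.pl. BR103 (350 μg/paw). Paws collected 0.5 h after agonist and homogenized in TRIsure for RNA. qPCR run in duplicate, normalized to Hprt, with fold change relative to sham. n = 3–5 male Wistar rats per group.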

[7] = Tmax in Wistar rat at 10 mg/kg, po by LC-MS/MS analysis; assay type: ADME, organism-based; conditions: in vivo; procedure, shortened: as §1
[8] = Stability of the compound in rat liver microsomes at 1 uM preincubated for 5 mins followed by NADPH addition and measured after 1 hr by LC-MS/MS analysis; assay type: ADME, Microsome
Procedure, shortened: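 Compound at 1 μM in 100 mM phosphate buffer, pH 7.4 (0.1% DMSO), was incubated with rat liver microsomes […] at 37 °C before further NADPH was added. Aliquots taken at 0, 5, 15, 30 and 60 min were quenched in MeCN/H₂O (9:1), centrifuged and analysed by LC-MS/MS. Microsomal activity was confirmed in parallel with SLIGRL-NH₂; n = 3.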

[9] = tested on: Rattus norvegicus; test: Antiinflammatory activity in Wistar rat model of BR103-induced paw edema assessed as reduction in hind paw swelling at 30 mg/kg, po administered via gavage pretreated for 6 to 8 hrs followed by BR103 challenge and measured after 30 mins by digital caliper method relative to control; assay type: functional; set-up: scale not given: the % may be the effect or the level left
Procedure, shortened: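 For duration of action, antagonist was given at 30 mg/kg by oral gavage in olive oil at 1, 2, 4, 6, 8 or 12 h before intraplantar BR103 (350 μg/paw) in male Wistar rats. Controls received olive oil 2 h before challenge. Paw thickness and width were measured with calipers at 0 and 0.5 h; n = 3 per group.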

[10] = molecular target: T3, C5a anaphylatoxin chemotactic receptor 1 (Homo sapiens) (UniProt P21730); test: Antagonist activity at C5a receptor in human MDM cells assessed as inhibition of C5a-induced intracellular calcium release preincubated for 30 mins followed by C5a addition and measured at 1 sec interval for => 200 secs by Fluo-3 AM dye-based FLIPR assay; assay type: functional, cell-based
T3 sequence (whole entry): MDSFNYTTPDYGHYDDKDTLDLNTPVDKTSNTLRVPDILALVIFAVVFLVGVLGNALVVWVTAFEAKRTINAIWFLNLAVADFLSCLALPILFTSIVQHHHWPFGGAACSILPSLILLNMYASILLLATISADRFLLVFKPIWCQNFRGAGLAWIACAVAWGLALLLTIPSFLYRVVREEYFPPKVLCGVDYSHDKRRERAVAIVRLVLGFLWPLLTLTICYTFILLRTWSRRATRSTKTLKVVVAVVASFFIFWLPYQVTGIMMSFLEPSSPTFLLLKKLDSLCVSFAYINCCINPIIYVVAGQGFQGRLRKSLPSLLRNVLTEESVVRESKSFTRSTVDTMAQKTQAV
Procedure, shortened: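 HMDMs from CD14+ monocytes after 7 days in M-CSF; 5 × 10⁴ cells/well seeded overnight. Cells loaded 1 h at 37 °C with 4 μM Fluo-3 AM, then washed into HBSS with 2.5 mM probenecid and 20 mM HEPES, pH 7.4. Antagonist preincubated 30 min at 37 °C before C5a. Fluorescence (ex 495/em 520 nm) read every 1 s for ≥200 s.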

[11] = molecular target: T1, C3a anaphylatoxin chemotactic receptor; test: Agonist activity at C3a receptor in human MDM cells assessed as induction of intracellular calcium release measured at 1 sec interval for => 200 secs by Fluo-3 AM dye-based FLIPR assay; assay type: cell-based
Procedure, shortened: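 HMDMs were differentiated from CD14⁺ monocytes with M-CSF (100 ng/mL) for 7 days and seeded overnight at 5 × 10⁴ cells/well. Cells were loaded with 4 μM Fluo-3 AM for 1 h at 37 °C, then placed in HBSS with 2.5 mM probenecid and 20 mM HEPES, pH 7.4. Agonist was added on FLIPR and read at ex 495/em 520 nm. EC50 is relative to the maximum from 1 μM C3a; n ≥ 3.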

For `Cc1cc(C(c2ccc(Cl)cc2)c2ccc(Cl)cc2)sc1C(=O)N[C@@H](CCCNC(=N)N)C(=O)O`, the Activity [1] was “Active”, the clearance [2] was 4.4 mL/min/kg and the IC50 [3] was 0.01 µM. For the same molecule, the inhibition [4] was “Dose-dependent effect”, the Cmax [5] was 88 ng/mL and the Activity [6] was “Active”. For the same molecule, the Tmax [7] was 5 h, the Stability [8] was “Stable” and the Activity [9] was 85%. For the same molecule, the inhibition [10] was “inactive”, the EC50 ([11]; read-out: EC50) was > 100 µM and the EC50 ([11]; read-out: pEC50 (converted)) was > 100 µM.
